Data reported in PubChem BioAssay AID1442 (PCMD, 2008).
Calls of active or inactive are those of the source.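 Rule for the calls: active = maximum enhancement above 22% with a fitted EC50 greater than zero; inactive = the rest.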

How the values were obtained:
[1] = tested on: mutant MDM2 reporter cells, luciferase luminescence enhancement, 2 h; assay: compounds raising luminescence in mutant MDM2 cells – cell-based, luciferase luminescence, dose response (AID 1442)
In short: (§1)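 assay system = MDM2-luciferase fusion reporter cells | detection = luminescence | timing = compound exposure of 2 h at 37 °C | read-out basis = percent signal enhancement over untreated cells, blank-corrected, four-parameter logistic fit | benchmarks = cells without compound as reference, wells for blank correction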

[2] = as above; conditions: mutant MDM2 reporter cells, luciferase luminescence enhancement, 2 h; hits give high values
In short: as §1

Row | SMILES | EC50 [1] | maximum enhancement [2]
1 | COc1cc(/C=C2\COC/C(=C\c3cc(OC)c(OC)c(OC)c3)C2=O)cc(OC)c1OC | 648 µM | 
2 | O=C(Cn1ncc(Cl)c(Cl)c1=O)NCC1CCCCC1 | 2.08 µM | 
3 | Cc1ccc(C=C2C(Cl)=C(Cl)C(Cl)=C2Cl)cc1 |  | 10.2% (inactive)
4 | COCCNC(=O)/C(C#N)=C/c1cccc(/C=C(\C#N)C(=O)NCCOC)c1 | 0.73 µM | 
5 | Cc1ccc2c(c1)c1ccc3c(c1n2C)C(=O)C=CC3=O | 1.83 µM | 
6 | CCOC(=O)C1=C(c2ccccc2)O/C(=C(/C#N)C(F)(F)F)S1 | 40.8 µM | 
7 | COc1ccc(NC(=O)/C(Cl)=C(/Cl)S(=O)Cc2ccc(C)cc2)cn1 (configuration not stated) | 0.84 µM | 
8 | C=C1C(=O)O[C@@H]2C[C@@H](C)[C@@H]3C=CC(=O)[C@@]3(C)[C@@H](O)[C@H]12 | 1.11 µM | 
9 | CN(C(=O)c1cccc(COc2ccc(Cl)cc2Cl)c1)c1ccccc1 | 15.6 µM (inactive) | 
10 | Cc1cccc2c1c1ccc3c(c1n2C)C(=O)C=CC3=O | 1.43 µM | 
11 | CC1=NN(c2cccc(C(=O)O)c2)C(=O)/C1=C\C=C/c1ccccc1 | 92.9 µM | 
12 | CC(C)c1ccc2c(c1)C1(NN=C(c3ccccc3)S1)C(=O)N2 (configuration not stated) | 1.42 µM | 
13 | O=C(/C=C/c1cccnc1)/C=C/c1cccnc1 | 0.58 µM | 
14 | CCN1C/C(=C/c2ccc(OC)c(O)c2)C(=O)/C(=C/c2ccc(OC)c(O)c2)C1 | 888 µM | 
15 | CCN(CC)c1ccc(/C=C2/C(=O)c3ccc(C(=O)O)cc3C2=O)cc1 |  | 15.6% (inactive)
16 | COc1ccccc1-c1cc(SC)c(C#N)c(=O)o1 |  | 18% (inactive)
17 | COc1ccc(CS(=O)/C(Cl)=C(/Cl)C(=O)Nc2ccc(OC)nc2)cc1 (configuration not stated) | 3.41 µM | 
18 | CC(C)c1ccc(OCc2cccc(C(=O)N/N=C/c3cccnc3)c2)cc1 | 200 µM (inactive) | 
19 | CN(C)C(=S)SSC(=S)N(C)C | 0.08 µM | 

Row | SMILES | EC50 [1] | maximum enhancement [2]
20 | CC(C)CC(=O)/C=C/n1c(=S)oc2ccccc21 | 4.79 µM | 
21 | CCSc1nc2ccccc2n1C(=O)/C=C/c1ccc(OC)c(OC)c1 | 1.13 µM | 
22 | C=CS(=O)(=O)c1ccc(Oc2ccc(S(=O)(=O)C=C)cc2)cc1 | 1.5 µM | 
23 | Cc1cc(C)nc(S/C=C/C(=O)c2ccc(F)cc2)n1 | 2.67 µM | 
24 | CC(NC(=O)Cn1ncc(Cl)c(Cl)c1=O)C12CC3CC(CC(C3)C1)C2 (configuration not stated) | 41.6 µM | 
25 | O=C1C(Cl)=C(N2CCCCC2)C(=O)C(Cl)=C1c1cnc(N2CCCCC2)s1 |  | 16.3% (inactive)
26 | COc1ccc(NC(=O)/C(Cl)=C(/Cl)S(=O)Cc2ccc(Cl)cc2)cn1 (configuration not stated) | 0.46 µM | 
27 | COc1cccc(OC)c1C(=O)NNC(=O)c1cccc(COc2ccc3c(c2)CCC3)c1 | 562 µM (inactive) | 
28 | Cc1cc(C)nc(S/C=C/C(=O)c2ccccc2)n1 | 0.79 µM | 
29 | CCOC(=O)N1C/C(=C\c2ccccc2)C(=O)/C(=C/c2ccccc2)C1 | 1.94 µM | 
30 | CCN(CC)c1ccc(/C=C2\C(=O)c3ccc(C(=O)O)cc3C2=O)cc1 | 216 µM (inactive) | 
31 | C=CCSc1nc2ccccc2n1C(=O)/C=C/c1cc(OC)c(OC)c(OC)c1 | 1.16 µM | 
32 | CCOC(=O)/C=C/C(=O)Nc1ccccc1-c1ccccc1NC(=O)/C=C/C(=O)OCC | 1320 µM | 
33 | Nc1cccc2c1C(=O)N(C(=O)/C=C/c1cccc(Br)c1)C2=O | 16.5 µM | 
34 | COC(=O)CSC1=C(C#N)C(=O)NC(c2ccccc2)S1 (configuration not stated) | 4.1 µM | 
35 | CN(C)c1nc(=NCc2ccco2)ss1 | 0.1 µM | 
36 | CCSc1nc2ccccc2n1C(=O)/C=C\c1ccc(OC)c(OC)c1 | 1630 µM | 
37 | O=C(/C=C/c1cccc([N+](=O)[O-])c1)n1cnc2ccccc21 | 1.72 µM | 
